Results reported in publication PMC12780499 (Zoological Research, 2025).
Structures can show the parent of a compound that is named as a salt. Where a SMILES comes first, the peptide text is derived from it. [ ]: non-standard residue; d: D form. AEEA = NCCOCCOCC(=O)O

How the values were obtained:
[1] = test system: K. pneumoniae (strain 9409); experiment: Salt sensitivity assay; format: cell-based, Klebsiella pneumoniae
Outline: (§1)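 MICs determined in RPMI-1640 with 150 mM FeCl₃, CaCl₂, KCl, NaCl or MgCl₂ added; unsupplemented RPMI 1640 as control. Read after 18–24 h at 37°C. Three independent experiments, mean±SEM.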

[2] = test system: MRSA (strain 33564); experiment: Salt sensitivity assay; format: cell-based, methicillin-resistant Staphylococcus aureus
Outline: as §1

[3] = test system: HaCaT (human keratinocytes); experiment: Cytotoxicity, CCK-8; format: cell-based; conditions: nearly all concentrations (2.5-80 μmol/L), 24 h
[4] = test system: RAW264.7 (murine macrophages); experiment: Cytotoxicity, CCK-8; format: cell-based; conditions: nearly all concentrations (2.5-80 μmol/L), 24 h
[5] = test system: HEK293 (human embryonic kidney cells); experiment: Cytotoxicity, CCK-8; format: cell-based; conditions: nearly all concentrations (2.5-80 μmol/L), 24 h
[6] = In vivo toxicity, 5 day intraperitoneal dosing; set-up: species or system mouse (female CD-1); conditions: for serum urea: n = 4; for aspartate aminotransferase (AST): serum day 5, n = 4; for alanine aminotransferase (ALT): serum day 5, n = 4, mean
Outline: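 Test compound given intraperitoneally to mice over 5 days at 5 and 10 mg/kg; PBS control group. Serum ALT and AST measured in U/L.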

[7] = In vivo pharmacokinetics; set-up: species or system mouse (female CD-1)
Outline: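 Plasma concentrations of test compound measured by HPLC over 8 h after dosing.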

[8] = test system: MRSA (strain 33564); experiment: Time-kill kinetics; format: cell-based, methicillin-resistant Staphylococcus aureus; conditions: 1×10^7 CFU/mL, RPMI 1640 + 10% FBS, 37°C
Outline: (§2)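 Bacteria adjusted to 1×10^7 CFU/mL in RPMI 1640 with 10% FBS. Incubated at 37°C, 200 rpm. Sampled every 30 min from 0 to 360 min, serially diluted in saline, plated on Mueller-Hinton agar, counted after 24 h at 37°C. Plotted as log₁₀ CFU/mL versus time.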

[9] = test system: K. pneumoniae (strain 9409); experiment: Time-kill kinetics; format: cell-based, Klebsiella pneumoniae; conditions: TRPY 2 μmol/L; 1×10^7 CFU/mL, RPMI 1640 + 10% FBS, 37°C
Outline: as §2

[10] = test system: MRSA; experiment: Agar spotting assay; format: cell-based, methicillin-resistant Staphylococcus aureus; conditions: bacterial spotting assay, Fig. 4B
[11] = test system: K. pneumoniae; experiment: Agar spotting assay; format: cell-based, Klebsiella pneumoniae; conditions: bacterial spotting assay, Fig. 4B
[12] = test system: MRSA strain 33564; experiment: Membrane permeabilization, PI uptake; format: cell-based, methicillin-resistant Staphylococcus aureus; conditions: 0-32 μM, PI 10 μg/mL, 37°C 30 min
[13] = test system: K. pneumoniae strain 9409; experiment: Membrane permeabilization, PI uptake; format: cell-based, Klebsiella pneumoniae; conditions: 0-32 μM, PI 10 μg/mL, 37°C 30 min
[14] = test system: bacterial DNA; experiment: DNA interaction, gel electrophoresis; format: binding; conditions: Fig. S5
[15] = test system: MRSA biofilm; experiment: Biofilm formation inhibition, crystal violet; format: cell-based, methicillin-resistant Staphylococcus aureus; conditions: TRPY 32 μmol/L, 24 h
Outline: (§3)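 Biofilms formed with test compound present (inhibition) or pre-formed then treated (eradication). Stained with 0.1% crystal violet; biofilm quantified by absorbance at 600 nm against untreated control.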

[16] = test system: K. pneumoniae biofilm; experiment: Biofilm formation inhibition, crystal violet; format: cell-based, Klebsiella pneumoniae; conditions: TRPY 32 μmol/L, 24 h
Outline: as §3

[17] = test system: MRSA biofilm; experiment: Eradication of preformed biofilm, crystal violet; format: cell-based, methicillin-resistant Staphylococcus aureus; conditions: TRPY 8 µmol/L, 24 h on 24 h biofilm
Outline: as §3

[18] = test system: K. pneumoniae biofilm; experiment: Eradication of preformed biofilm, crystal violet; format: cell-based, Klebsiella pneumoniae; conditions: TRPY 8 µmol/L, 24 h on 24 h biofilm
Outline: as §3

[19] = test system: MRSA persister cells; experiment: Anti-persister activity; format: cell-based, methicillin-resistant Staphylococcus aureus; conditions: 8 μmol/L, 1 h 37°C; persisters from vancomycin 50× MIC 6 h
Outline: (§4)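 Exponential-phase cultures treated 6 h with 50× MIC colistin (K. pneumoniae) or vancomycin (MRSA). Survivors pelleted (4 000 r/min, 10 min, 4°C), washed twice in PBS and resuspended in Mueller-Hinton broth at about 1×10^7 CFU/mL. […] Serially diluted, plated on Mueller-Hinton agar, CFU counted.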

[20] = test system: K. pneumoniae persister cells; experiment: Anti-persister activity; format: cell-based, Klebsiella pneumoniae; conditions: 8× MIC, 1 h 37°C; persisters from colistin 50× MIC 6 h
Outline: as §4

[21] = test system: LPS; experiment: BODIPY-TR-cadaverine displacement assay; format: binding; conditions: 0-64 μmol/L, LPS 50 μg/mL, 50 mmol/L Tris pH 7.4, 30 min 37°C
[22] = test system: K. pneumoniae R62; experiment: Acute K. pneumoniae pulmonary infection model; format: in vivo, mouse (female CD-1)
[23] = test system: MRSA 33564; experiment: MRSA peritoneal infection model; format: in vivo, mouse (female CD-1); conditions: 10 mg/kg i.p.
Outline: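 Female CD-1 mice (8–10 weeks) were challenged intraperitoneally with MRSA (1×10^8 CFU/mL). At 2 h post-infection they received 10 mg/kg test compound or PBS vehicle intraperitoneally (n=6 per group). Liver and kidneys were collected at 24 h post-infection and fixed in formalin. H&E-stained sections were compared with those from healthy, infected and vehicle-treated mice.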

[24] = test system: E. coli LPS; experiment: LPS-induced endotoxemia model; format: in vivo, mouse (female CD-1); conditions: 10 mg/kg i.p. 1 h after LPS 10 mg/kg, blood 6 h after LPS, n = 5
Outline: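 Female CD-1 mice (8–10 weeks) challenged intravenously with E. coli LPS 10 mg/kg. Test compound 10 mg/kg given intraperitoneally 1 h later (n=5); LPS-only controls. Blood drawn 6 h after LPS. Serum IL-6, MCP-1, TNF-α and IL-1β measured by ELISA. Mean±SEM; one-way ANOVA, Dunnett.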

[25] = Dynamic light scattering; format: physicochemical; conditions: DLS, 500 μg/mL in PBS pH 7.4, 25°C, triplicate
[26] = test system: K. pneumoniae 9409; experiment: Bacterial aggregation; format: cell-based, Klebsiella pneumoniae; conditions: 10 to 80 μmol/L, 4 h 37°C, PBS
[27] = test system: MRSA 33564; experiment: Bacterial aggregation; format: cell-based, methicillin-resistant Staphylococcus aureus; conditions: 10 to 80 μmol/L, 4 h 37°C, PBS
[28] = test system: MRSA-infected RAW264.7 macrophages; experiment: Intracellular antibacterial activity; format: cell-based; conditions: vancomycin 20 μmol/L, 2 h; MOI 10:1
[29] = test system: MRSA (strain 33564); experiment: Membrane depolarization, DiSC3; format: cell-based, methicillin-resistant Staphylococcus aureus; conditions: 30 min observation
Outline: (§5)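 Cells grown in Mueller-Hinton broth to OD600 0.5, pelleted (3500 r/min, 5 min, 4°C), washed twice in 5 mM HEPES pH 7.4 with 20 mM glucose. Adjusted to OD600 0.05 and loaded 30 min at room temperature with DiSC₃(5) (2 µmol/L final). KCl added (100 mmol/L final). After baseline reading (ex 622/em 670 nm), test compound added at 1, 2, 4 or 8 µmol/L; read continuously for 30 min.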

[30] = test system: K. pneumoniae (strain 9409); experiment: Membrane depolarization, DiSC3; format: cell-based, Klebsiella pneumoniae; conditions: 30 min observation
Outline: as §5

[31] = 150 mmol/L of each salt in RPMI-1640
[32] = 5 mg/kg i.p. once daily for 5 days
[33] = 10 mg/kg i.p. once daily for 5 days
[34] = 5 and 10 mg/kg i.p. for 5 days vs PBS
[35] = female, CD-1, mouse, plasma, iv, 5 mg/kg
[36] = 2 mg/kg intranasal, 18 h post-treatment, n = 7

**Q.** What does the source list for `CC[C@H](C)[C@H](NC(=O)[C@H](CCCCN)NC(=O)[C@H](Cc1c[nH]c2ccccc12)NC(=O)[C@H](Cc1c[nH]c2ccccc12)NC(=O)[C@H](CCCCN)NC(=O)[C@H](CCCCN)NC(=O)[C@H](CCCCN)NC(=O)[C@H](Cc1c[nH]c2ccccc12)NC(=O)[C@H](CCCCN)NC(=O)[C@H](CCCCN)NC(=O)[C@H](Cc1c[nH]c2ccccc12)NC(=O)[C@H](CCCCN)NC(=O)[C@H](CCCCN)NC(=O)[C@@H](NC(=O)[C@@H](NC(=O)[C@H](CCCCN)NC(=O)[C@@H](N)CCCNC(=N)N)[C@@H](C)CC)[C@@H](C)CC)C(=O)N[C@@H](Cc1c[nH]c2ccccc12)C(=O)N[C@@H](Cc1c[nH]c2ccccc12)C(=O)N[C@@H](CCCCN)C(=O)NCCOCCOCC(N)=O` [TRPY] (H-RKIIKKWKKWKKKWWKIWWK[AEEA]-NH2; N-terminus and C-terminus assumed)?
**A.** effect of KCl, NaCl, and CaCl2 on antimicrobial activity [1, 31]: minimal interference with antimicrobial activity; MIC with FeCl3 ([1]; RPMI-1640 + 150 mmol/L FeCl3, 37°C 18-24 h, strain 9409): approximately 2.0 μmol/L; MIC with MgCl2 ([1]; RPMI-1640 + 150 mmol/L MgCl2, 37°C 18-24 h, strain 9409): approximately 2.0 μmol/L; effect of KCl, NaCl, and CaCl2 on antimicrobial activity [2, 31]: minimal interference with antimicrobial activity; MIC with FeCl3 ([2]; RPMI-1640 + 150 mmol/L FeCl3, 37°C 18-24 h, strain 33564): approximately 2.0 μmol/L; MIC with MgCl2 ([2]; RPMI-1640 + 150 mmol/L MgCl2, 37°C 18-24 h, strain 33564): approximately 2.0 μmol/L; cell viability [3]: over 80%; cell viability [4]: over 80%; cell viability [5]: over 80%; serum urea [6, 32]: 11.2 ± 1.5 µmol/L; aspartate aminotransferase (AST) [6, 32]: 102.7±6.6 U/L; alanine aminotransferase (ALT) [6, 32]: 22.8±2.6 U/L; serum urea [6, 33]: 12.1 ± 1.2 µmol/L; aspartate aminotransferase (AST) [6, 33]: 105.2±4.7 U/L; alanine aminotransferase (ALT) [6, 33]: 23.4±3.2 U/L; kidney histopathology (H&E) ([6]; 5 and 10 mg/kg i.p. for 5 days): normal glomerular and tubular architecture; liver histopathology (H&E) ([6]; 5 and 10 mg/kg i.p. for 5 days): no signs of necrosis, inflammation, or fatty degeneration; alkaline phosphatases (ALP) levels [6, 34]: comparable across treatment groups; body weight [6, 34]: no significant differences between the TRPY-treated and control groups; level at 0.25 h [7, 35]: ~15000 ng/mL; level at 2 h [7, 35]: < 1000 ng/mL; level at 8 h [7, 35]: ~120 ng/mL; elimination profile ([7]; single i.v. 5 mg/kg, 8 h): biphasic elimination profile; time to eradicate all viable cells ([8]; TRPY 2 μmol/L): ≤ 60 min; time to eliminate all viable cells [9]: ≤ 60 min; concentration giving complete growth inhibition [10]: ≥ 1 µmol/L; concentration giving complete growth inhibition [11]: ≥ 1 µmol/L; PI uptake (cytoplasmic membrane disruption) [12]: concentration-dependent increase in PI fluorescence; PI uptake (cytoplasmic membrane disruption) [13]: concentration-dependent increase in PI fluorescence; concentration inducing degradation or binding to bacterial DNA [14]: ≥ 4 µmol/L; reduction of biofilm formation compared to control [15]: approximately 95%; reduction of biofilm formation compared to control [16]: approximately 95%; reduction of preformed biofilm [17]: over 40%; reduction of preformed biofilm [18]: over 40%; persister cells after treatment [19]: complete eradication; persister CFU/mL after treatment [20]: virtually undetectable levels; LPS binding (probe displacement) [21]: strong, concentration-dependent binding to LPS; lung histology (H&E) ([22]; 2 mg/kg intranasal): reduced inflammatory cell infiltration and preserved alveolar architecture; reduction of pulmonary bacterial burden vs control ([22]; 2 mg/kg intranasal 2 h post-infection, lungs 18 h post-treatment, n = 7): approximately 1 log; reduction in IL-1β vs control group [22, 36]: 42.8%; reduction in IL-6 vs control group [22, 36]: 39.2%; reduction in MCP-1 vs control group [22, 36]: 58.4%; reduction in TNF-α vs control group [22, 36]: 34.7%; liver and kidney histopathology in infected mice [23]: maintained normal tissue architecture in the liver and kidneys; reduction of serum IL-1β relative to LPS-only controls [24]: 52.3%; reduction of serum IL-6 relative to LPS-only controls [24]: 42.3%; reduction of serum MCP-1 relative to LPS-only controls [24]: 46.6%; reduction of serum TNF-α relative to LPS-only controls [24]: 39.5%; nanoparticle average size [25]: approximately 160 nm; bacterial aggregation [26]: dose-dependent formation of visible precipitates; bacterial aggregation [27]: dose-dependent formation of visible precipitates

**Q.** With `CN[C@H](CC(C)C)C(=O)N[C@H]1C(=O)N[C@@H](CC(N)=O)C(=O)N[C@H]2C(=O)N[C@H]3C(=O)N[C@H](C(=O)N[C@H](C(=O)O)c4cc(O)cc(O)c4-c4cc3ccc4O)[C@H](O)c3ccc(c(Cl)c3)Oc3cc2cc(c3O[C@@H]2O[C@H](CO)[C@@H](O)[C@H](O)[C@H]2O[C@H]2C[C@](C)(N)[C@H](O)[C@H](C)O2)Oc2ccc(cc2Cl)[C@H]1O` [Vancomycin, vancomycin sulfate] as the compound, how does the intracellular bacterial burden [28] read?
**A.** approximately 1.5×10^5 CFU/mL

**Q.** Which “time to eradicate all viable cells” value ([8]; gentamicin 20 μmol/L) does the source give for `CNC(C)C1CCC(N)C(OC2C(N)CC(N)C(OC3OCC(C)(O)C(NC)C3O)C2O)O1` (stereo not shown) [Gentamicin, gentamicin sulfate] here?
**A.** over 360 min

**Q.** And the “DiSC3(5) fluorescence (membrane potential)” value [29]?
**A.** maintained baseline fluorescence

**Q.** What about the “DiSC3(5) fluorescence (membrane potential)” value [30] of the same compound?
**A.** maintained baseline fluorescence
